Active and inactive are the calls of the source. The calls are words filed in the database; no cut-off is given here.
What was measured:
Homo sapiens [1] = organism: Homo sapiens; experiment: Inhibition of SRPK in human NALM6 cells assessed as decrease in RON mRNA expression level at 20 uM after 24 hrs by qRT-PCR analysis; format: cell-based
How it was run: (§1)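 Nalm6 given 20 µM for 24 h with 0.4% DMSO control; mRNA isolated with Tri Reagent, quantified spectrophotometrically, integrity checked on 1% agarose, then RT-PCR for target transcripts; one representative of three experiments.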

Jurkat = experiment: Cytotoxicity against human Jurkat cells assessed as reduction in cell viability up to 200 uM after 48 hrs by MTT assay; format: functional, cell-based; settings: Homo sapiens, Jurkat, 48 h; read-out: IC50
How it was run: (§2)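 Cells (7x10^4/well) in RPMI-1640 with 10% FBS, 37 °C, 5% CO2; exposed to compound dilutions 0–200 µM (medium with 10% FBS, 0.4% DMSO) for 48 h. MTT added, 3 h at 37 °C, formazan dissolved in DMSO, absorbance 540 nm. IC50 from concentration–response; means ± standard deviation of three independent experiments.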

Homo sapiens [2] = organism: Homo sapiens; experiment: Inhibition of SRPK in human NALM6 cells assessed as decrease in MAP2K2 mRNA expression level at 20 uM after 24 hrs by qRT-PCR analysis; format: cell-based; how it was run: as §1
Homo sapiens [3] = organism: Homo sapiens; experiment: Inhibition of SRPK in human NALM6 cells assessed as decrease in MAP2K1 mRNA expression level at 20 uM after 24 hrs by qRT-PCR analysis; format: cell-based; how it was run: as §1
Homo sapiens [4] = organism: Homo sapiens; experiment: Inhibition of SRPK in human NALM6 cell lysates assessed as reduction in phospho-SR epitopes signal at 20 uM after 24 hrs by Western blot analysis
How it was run: (§3)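 Nalm6 treated 24 h at 20 µM (DMSO vehicle control), lysed at 2x10^7 cells/mL in PBS with 1% NP40, 1 mM EDTA, 150 mM NaCl, 10 mM Tris pH 7.4 plus protease/phosphatase inhibitors; on ice 10 min, sonicated, spun 15000 xg; SDS-PAGE, PVDF, milk block overnight, primary and secondary antibody 2 h each; representative of three.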

Homo sapiens [5] = organism: Homo sapiens; experiment: Inhibition of SRPK in human NALM6 cells assessed as decrease in VEGF mRNA expression level at 20 uM after 24 hrs by qRT-PCR analysis; format: cell-based; how it was run: as §1
HL-60 [6] = experiment: Cytotoxicity against human HL60 cells assessed as reduction in cell viability up to 200 uM after 48 hrs by MTT assay; format: functional, cell-based; settings: Homo sapiens, HL-60, 48 h; read-out: IC50; how it was run: as §2
NALM-6 [7] = experiment: Cytotoxicity against human NALM6 cells assessed as reduction in cell viability up to 200 uM after 48 hrs by MTT assay; format: functional, cell-based; settings: Homo sapiens, NALM-6, 48 h; read-out: IC50; how it was run: as §2
NALM-6 [8] = experiment: Induction of autophagy in human NALM6 cells at 20 uM after 24 hrs by acridin orange staining based fluorescence microscopy; format: functional, cell-based
How it was run: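 Nalm6 (7x10^4/well) exposed 24 h to 20 µM or 0.4% DMSO, washed in PBS, stained with 1 µM acridine orange at 37 °C for 15 min, washed, resuspended in PBS; autophagosomes (red fluorescence) viewed by fluorescence microscopy; three experiments.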

NALM-6 [9] = experiment: Effect on actin expression level in human NALM6 cells at 20 uM after 24 hrs by qRT-PCR analysis; format: ADME, cell-based; settings: nalm-6, 24 h
NALM-6 [10] = experiment: Effect on SRPK2 expression level in human NALM6 cells at 20 uM after 24 hrs by Western blot analysis; format: functional, cell-based; how it was run: as §3
NALM-6 [11] = experiment: Effect on actin expression level in human NALM6 cells at 20 uM after 24 hrs by Western blot analysis; format: ADME, cell-based; settings: nalm-6, 24 h; how it was run: as §3
NALM-6 [12] = experiment: Induction of apoptosis in human NALM6 cells assessed as late apoptotic cells at 20 uM after 24 hrs by Annexin-V/FITC propidium iodide staining based flow cytometric analysis (reference value: 1.68%); format: functional
NALM-6 [13] = experiment: Synergistic cytotoxicity against human NALM6 cells assessed as reduction in cell viability by measuring combination index at 1.5 uM after 48 hrs in presence of 0.5 nM vincristine by MTT assay; format: functional
PBMC = experiment: Cytotoxicity against PHA-stimulated human PBMC assessed as reduction in cell viability at 25 uM after 48 hrs by MTT assay; format: cell-based
How it was run: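 Primary peripheral blood mononuclear cells seeded 1x10^5/well in complete RPMI; treated with 25 µM for 48 h. Viability by MTT (3 h, 37 °C, DMSO solubilization, 540 nm), vehicle taken as 100% viability; triplicate experiments, means ± standard deviation.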

NALM-6 [14] = experiment: Induction of apoptosis in human NALM6 cells assessed as early apoptotic cells at 20 uM after 24 hrs by Annexin-V/FITC propidium iodide staining based flow cytometric analysis (reference value: 8.22%); format: functional
NALM-6 [15] = experiment: Induction of apoptosis in human NALM6 cells assessed as necrotic cells at 20 uM after 12 hrs by Annexin-V/FITC propidium iodide staining based flow cytometric analysis (reference value: 0.04%); format: functional
NALM-6 [16] = experiment: Induction of apoptosis in human NALM6 cells assessed as late apoptotic cells at 20 uM after 12 hrs by Annexin-V/FITC propidium iodide staining based flow cytometric analysis (reference value: 0.45%); format: functional
NALM-6 [17] = experiment: Induction of apoptosis in human NALM6 cells assessed as early apoptotic cells at 20 uM after 12 hrs by Annexin-V/FITC propidium iodide staining based flow cytometric analysis (reference value: 7.40%); format: functional
HL-60 [18] = experiment: Antiproliferative activity against human HL60 cells at 20 uM by trypan blue dye exclusion assay; format: functional, cell-based; settings: TDE = time-dependent effect
How it was run: (§4)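 Nalm6 at 1x10^4 or HL60 at 1.5x10^4 cells per well exposed to 20 µM; DMSO (0.4% v/v) as control. Viable cells counted by trypan blue exclusion on a hemocytometer at 0, 24, 48, 72 and 96 h; growth inhibition relative to control.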

NALM-6 [19] = experiment: Induction of apoptosis in human NALM6 cells assessed as necrotic cells at 20 uM after 24 hrs by Annexin-V/FITC propidium iodide staining based flow cytometric analysis (reference value: 0%); format: functional
NALM-6 [20] = experiment: Synergistic cytotoxicity against human NALM6 cells assessed as reduction in cell viability by measuring combination index at 3 uM after 48 hrs in presence of 1 nM vincristine by MTT assay; format: functional
NALM-6 [21] = experiment: Effect on SRPK1 expression level in human NALM6 cells at 20 uM after 24 hrs by Western blot analysis; format: functional, cell-based; how it was run: as §3
NALM-6 [22] = experiment: Antiproliferative activity against human NALM6 cells at 20 uM by trypan blue dye exclusion assay; format: functional, cell-based; settings: TDE = time-dependent effect; how it was run: as §4
NALM-6 [23] = experiment: Cytotoxicity against human NALM6 cells assessed as cell growth inhibition at 20 uM after 96 hrs by trypan blue dye exclusion assay relative to control; format: functional; settings: NALM-6, 96 h, read-out: GI; how it was run: as §4
HL-60 [24] = experiment: Cytotoxicity against human HL60 cells assessed as cell growth inhibition at 20 uM after 96 hrs by trypan blue dye exclusion assay relative to control; format: functional; settings: HL-60, 96 h, read-out: GI; how it was run: as §4
NALM-6 [25] = experiment: Induction of apoptosis in human NALM6 cells assessed as viable cells at 20 uM after 24 hrs by Annexin-V/FITC propidium iodide staining based flow cytometric analysis (reference value: 90.10%); format: functional; settings: NALM-6, 24 h, read-out: Activity
NALM-6 [26] = experiment: Induction of apoptosis in human NALM6 cells assessed as viable cells at 20 uM after 12 hrs by Annexin-V/FITC propidium iodide staining based flow cytometric analysis (reference value: 92.11%); format: functional; settings: NALM-6, 12 h, read-out: Activity
NALM-6 [27] = experiment: Synergistic cytotoxicity against human NALM6 cells assessed as reduction in cell viability by measuring combination index at 17.9 uM after 48 hrs in presence of 1 nM vincristine by MTT assay; format: functional
NALM-6 [28] = experiment: Synergistic cytotoxicity against human NALM6 cells assessed as reduction in cell viability by measuring combination index at 8.9 uM after 48 hrs in presence of 0.5 nM vincristine by MTT assay; format: functional
NALM-6 [29] = experiment: Synergistic cytotoxicity against human NALM6 cells assessed as reduction in cell viability by measuring combination index at 8.5 uM after 48 hrs in presence of 1 nM vincristine by MTT assay; format: functional
NALM-6 [30] = experiment: Synergistic cytotoxicity against human NALM6 cells assessed as reduction in cell viability by measuring combination index at 4.3 uM after 48 hrs in presence of 0.5 nM vincristine by MTT assay; format: functional

In the case of O=C(Nc1cc(C(F)(F)F)ccc1N1CCCCC1)c1ccncc1, the inhibition (Homo sapiens [1]) is reported as “inactive”, the IC50 (Jurkat) is reported as 75.4 µM and the inhibition (Homo sapiens [2]) is reported as “inactive”. For the same molecule, the inhibition (Homo sapiens [3]) was “inactive”, the inhibition (Homo sapiens [4]) was “Active” and the inhibition (Homo sapiens [5]) was “inactive”. It also gave an IC50 (HL-60 [6]) of 38.3 µM and an IC50 (NALM-6 [7]) of 70.6 µM.

O=C(Nc1cc(C(F)(F)F)ccc1Nc1ccc(Br)cc1)c1ccccc1 was tested, and the inhibition (Homo sapiens [1]) was “Active”, the Activity (NALM-6 [8]) was “Active” and the Activity (NALM-6 [9]) was “Non-Toxic”. The Activity (NALM-6 [10]) was “inactive”, the Activity (NALM-6 [11]) was “Non-Toxic” and the IC50 (Jurkat) was 33.8 µM. The Activity (NALM-6 [12]) was 2.01%, the CI (NALM-6 [13]) was 0.56 and the Activity (PBMC) was “Non-Toxic”. The Activity (NALM-6 [14]) was 24.73%, the Activity (NALM-6 [15]) was 0.02% and the Activity (NALM-6 [16]) was 0.52%. For the same molecule, the Activity (NALM-6 [17]) was 13.53%, the Activity (HL-60 [18]) was “Tde” and the Activity (NALM-6 [19]) was 0.01%. The CI (NALM-6 [20]) was 1.05, the Activity (NALM-6 [21]) was “inactive” and the IC50 (HL-60 [6]) was 11.8 µM. For the same molecule, the Activity (NALM-6 [22]) was “Tde”, the inhibition of growth at 20 µM (NALM-6 [23]) was 72% and the inhibition of growth at 20 µM (HL-60 [24]) was 48%. It also gave an IC50 (NALM-6 [7]) of 6 µM, a viability at 20 µM (NALM-6 [25]) of 73.2% and a viability at 20 µM (NALM-6 [26]) of 85.9%.

With O=C(Nc1cc(C(F)(F)F)ccc1Nc1ccc(Br)cc1)c1cccnc1Cl the Activity (NALM-6 [8]) was “Active”, the Activity (NALM-6 [9]) was “Non-Toxic” and the Activity (NALM-6 [10]) was “inactive”. The Activity (NALM-6 [11]) was “Non-Toxic”, the IC50 (Jurkat) was 20.6 µM and the Activity (NALM-6 [12]) was 1.16%. The CI (NALM-6 [27]) was 1.02, the CI (NALM-6 [28]) was 0.57 and the Activity (PBMC) was “Toxic”. The Activity (NALM-6 [14]) was 11.91%, the Activity (NALM-6 [15]) was 0% and the Activity (NALM-6 [16]) was 0.52%. The Activity (NALM-6 [17]) was 11.7%, the Activity (HL-60 [18]) was “Tde” and the Activity (NALM-6 [19]) was 0.07%. The Activity (NALM-6 [21]) was “inactive”, the IC50 (HL-60 [6]) was 14.2 µM and the Activity (NALM-6 [22]) was “Tde”. For the same molecule, the inhibition of growth at 20 µM (NALM-6 [23]) was 37%, the inhibition of growth at 20 µM (HL-60 [24]) was 33% and the IC50 (NALM-6 [7]) was 35.7 µM. For the same molecule, the viability at 20 µM (NALM-6 [25]) was 86.8% and the viability at 20 µM (NALM-6 [26]) was 87.9%.

With O=C(Nc1cc(C(F)(F)F)ccc1Nc1ccc(Br)cc1)c1cccnc1 the inhibition (Homo sapiens [1]) was “Active”, the Activity (NALM-6 [8]) was “Active” and the Activity (NALM-6 [9]) was “Non-Toxic”. The Activity (NALM-6 [10]) was “inactive”, the Activity (NALM-6 [11]) was “Non-Toxic” and the IC50 (Jurkat) was 17.8 µM. The Activity (NALM-6 [12]) was 0.92%, the inhibition (Homo sapiens [2]) was “Active” and the Activity (PBMC) was “Non-Toxic”. It also gave an Activity (NALM-6 [14]) of 14.66%, an Activity (NALM-6 [15]) of 0% and an Activity (NALM-6 [16]) of 0.67%. For the same molecule, the inhibition (Homo sapiens [3]) was “Active”, the inhibition (Homo sapiens [4]) was “Active” and the Activity (NALM-6 [17]) was 12.33%. For the same molecule, the Activity (HL-60 [18]) was “Tde”, the inhibition (Homo sapiens [5]) was “Active” and the Activity (NALM-6 [19]) was 0.01%. The Activity (NALM-6 [21]) was “inactive”, the IC50 (HL-60 [6]) was 8.5 µM and the Activity (NALM-6 [22]) was “Tde”. The inhibition of growth at 20 µM (NALM-6 [23]) was 66%, the CI (NALM-6 [29]) was 0.78 and the inhibition of growth at 20 µM (HL-60 [24]) was 38%. For the same molecule, the IC50 (NALM-6 [7]) was 17 µM, the viability at 20 µM (NALM-6 [25]) was 84.4% and the viability at 20 µM (NALM-6 [26]) was 87%. It also gave a CI (NALM-6 [30]) of 0.45.
